{"source": "paper PMC9111543", "about": "(International Journal for Parasitology: Drugs and Drug …, 2022)", "experiment": "Cytotoxicity assay on MRC-5 fibroblasts", "format": "cell-based", "details": "human, MRC-5SV2 cells", "outline": "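MRC-5SV2 cells grown in MEM with L-glutamine, NaHCO3 and 5% hiFBS, seeded at 15,000 cells/well. Four-fold dilutions of test compound were added, with a highest in-test concentration of 64 μM. Cells were exposed for 72 h at 37 °C and 5% CO2, then incubated with resazurin for 4 h and read by fluorescence. CC50 was calculated from ≥2 independent experiments in duplicate.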", "data": [{"smiles": "CC[n+]1c(-c2ccccc2)c2cc(N/N=N/c3cccc(C(=N)N)c3)ccc2c2ccc(N)cc21", "note": "[isometamidium]", "values": [{"measurement": "CC50 at 72 h", "value": 22.7, "unit": "µM"}]}]}
